Data set [1] is described as follows: Intrinsic solubility of the compound. In kind it is physicochemical.
Data set [2] is described as follows: Oral bioavailability in Sprague-Dawley rat at 5 mg/kg. It is filed as ADME, organism-based. To be noted: in vivo. A digest of the protocol: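 Sprague-Dawley rats (n=3) dosed po at 5 mg/kg as a solution in 10% NMP/10% solutol/40% PEG-400/40% saline. Iv arm given at 1 mg/kg in the same vehicle.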
A short description of data set [3]: AUC (infinity) in Sprague-Dawley rat at 1 mg/kg, iv. It is filed as ADME, organism-based. Further details: dose 1 mg/kg, time infinity, route intravenous. To be noted: in vivo. A digest of the protocol:
(§1)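 Sprague-Dawley rats (n=3) dosed iv at 1 mg/kg as a solution in 10% NMP/10% solutol/40% PEG-400/40% saline.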

Data set [4] deals with Rattus norvegicus. The data set can be described thus: Clearance in Sprague-Dawley rat at 1 mg/kg, iv. It is filed as ADME, organism-based. To be noted: in vivo. In a few lines:
as §1

The nature of data set [5]: Volume of distribution at steady state in Sprague-Dawley rat at 1 mg/kg, iv. It is filed as ADME, organism-based. To be noted: in vivo, read-out: Vdss. In a few lines: as §1
The nature of data set [6]: Half life in Sprague-Dawley rat at 1 mg/kg, iv. As to conditions: in vivo. It is filed as ADME, organism-based. In a few lines:
as §1

A short description of data set [7]: Cytotoxicity against human HuH7 cells after 24 hrs. In kind it is cell-based, Huh-7.
Data set [8] is described as follows: Metabolic stability in human liver microsomes assessed as parent compound remaining after 60 mins. It is filed as ADME, microsome. As to conditions: read-out: Stability. In general terms: Liver microsomes are a subcellular fraction often used to study metabolism.
Data set [9] in a line: Metabolic stability in rat liver microsomes assessed as parent compound remaining after 60 mins. It is filed as ADME, microsome. To be noted: read-out: Stability.

The text below walks through data of ChEMBL document CHEMBL4184265, “Discovery of novel potent HCV NS5B polymerase non-nucleoside inhibitors bearing a fused benzofuran scaffold” (Bioorg Med Chem Lett, 2018).

As usually defined, the bioavailability is the share of a dose that reaches the circulation, judged against a reference dose that is usually intravenous. Low values mean poor availability, high ones good availability. By AUC(0-inf) is commonly meant total exposure, with the tail of the curve extrapolated. A higher AUC(0-inf) goes with high exposure. For orientation: clearance means the volume of plasma or blood freed of the substance per unit of time. A low value points to inefficient removal. By half-life is commonly meant the time in which the quantity being followed falls by half. Low values mean rapid decline, high ones slow decline. As usually defined, the CC50 is the concentration that lowers cell viability or growth by half. A low value points to harm at low concentration.

In the case of `CS(=O)(=O)N1CCCCc2cc3c(-c4ncc[nH]4)c(-c4ccc(F)cc4)oc3cc21`, in data set [1], the solubility result is “Insoluble”.

In the case of `CNC(=O)c1c(-c2ccc(F)cc2)oc2cc3c(cc12)C(C)NCCN3S(C)(=O)=O` (racemic), the solubility entry in data set [1] is listed as “Soluble”.

In [2], `CNC(=O)c1c(-c2ccc(F)cc2)oc2cc3c(cc12)[C@H](C)CCCN3S(C)(=O)=O` displayed a bioavailability of 22%. In data set [3], this compound gave an AUC(0-inf) of 439 ng·h/mL. This compound also had a clearance in data set [4] of 38.2 mL/min/kg. Moreover, in [5], the Vd was found to be 2.36 L/kg. This compound had a half-life in data set [6] of 0.96 h.

With `CNC(=O)c1c(-c2ccc(F)cc2)oc2cc3c(cc12)[C@H](C)O[C@H](CO)CN3S(C)(=O)=O`, the bioavailability in [2] was 73%. In data set [3], this compound came in with an AUC(0-inf) of 759 ng·h/mL. This compound also registered a CC50 at 24 h in data set [7] greater than 3 µM. For the same compound, the values for the remaining at 1 h in [8] and in data set [9] were 100% and 60%, respectively. Moreover, in data set [4], the clearance amounted to 22 mL/min/kg. Further, in data set [5], the Vd was 2.25 L/kg. The compound further gave a half-life in data set [6] of 1.32 h.

Regarding `CNC(=O)c1c(-c2ccc(F)cc2)oc2cc3c(cc12)C(C)n1ccnc1CN3S(C)(=O)=O` (racemic), the solubility entry in data set [1] is reported as “Insoluble”.

For `CNC(=O)c1c(-c2ccc(F)cc2)oc2cc3c(cc12)C(C)OC(CO)CN3S(C)(=O)=O` (racemic), the figures for the remaining at 1 h in data set [8] and in data set [9] were 85.9% and 68.9%, respectively.

In the case of `CNC(=O)c1c(-c2ccc(F)cc2)oc2cc3c(cc12)C(C)n1nncc1CN3S(C)(=O)=O` (racemic), the solubility entry in data set [1] is on record as “Insoluble”.

Consider `CNC(=O)c1c(-c2ccc(F)cc2)oc2cc3c(cc12)[C@H](C)NC(=O)CN3S(C)(=O)=O`, for which the bioavailability in data set [2] was determined as 14%. For the same compound, the area under the curve AUC(0-inf) in [3] is 379 ng·h/mL. In data set [4], this compound gave a clearance of 44.5 mL/min/kg. Moreover, the Vd in [5] worked out at 1.74 L/kg. This compound showed a half-life in data set [6] of 0.68 h.

Regarding `CNC(=O)c1c(-c2ccc(F)cc2)oc2cc3c(cc12)C(C)n1nnnc1CN3S(C)(=O)=O` (racemic), the solubility result in [1] is given as “Insoluble”.

Turning to `CNC(=O)c1c(-c2ccc(F)cc2)oc2cc3c(cc12)[C@H](C)n1nncc1CN3S(C)(=O)=O`, in data set [2], the bioavailability turned out to be 57%. This compound also registered a total exposure AUC(0-inf) in data set [3] of 1300 ng·h/mL. This compound came in with a clearance in data set [4] of 12.8 mL/min/kg. In addition, the Vd in data set [5] came out at 1.41 L/kg. In data set [6], the half-life is 2.43 h.

With `CNC(=O)c1c(-c2ccc(F)cc2)oc2cc3c(cc12)C(C)NC(=O)CN3S(C)(=O)=O` (racemic), in data set [1], the solubility entry is on record as “Insoluble”.

Regarding `CNC(=O)c1c(-c2ccc(F)cc2)oc2cc3c(cc12)[C@H](C)O[C@H](CS(C)(=O)=O)CN3S(C)(=O)=O`, the CC50 at 24 h in [7] was greater than 10 µM. Further, the remaining at 1 h in [8] and in data set [9] was 100% each time.

Consider `CNC(=O)c1c(-c2ccc(F)cc2)oc2cc3c(cc12)C(C)OC(CS(C)(=O)=O)CN3S(C)(=O)=O` (racemic), for which the bioavailability in data set [2] came out at 30%. The area under the curve AUC(0-inf) in data set [3] was determined as 1060 ng·h/mL. The remaining at 1 h turned out to be 100% in [8] and 99.7% in data set [9]. In data set [4], this compound displayed a clearance of 16 mL/min/kg. The Vd in data set [5] was found to be 1.51 L/kg. This compound also showed a half-life in [6] of 3.62 h.

Take `CNC(=O)c1c(-c2ccc(F)cc2)oc2cc3c(cc12)[C@@H](C)OCCN3S(C)(=O)=O`: the bioavailability in data set [2] was found to be 16%. The same compound had an AUC(0-inf) in data set [3] of 234 ng·h/mL. This compound also had a clearance in data set [4] of 78 mL/min/kg. Also, the Vd in data set [5] worked out at 1.79 L/kg. In data set [6], this compound had a half-life of 0.34 h.

As for `CNC(=O)c1c(-c2ccc(F)cc2)oc2cc(N(CCO)S(C)(=O)=O)c(C3CC3)cc12` [NESBUVIR], in [2], the bioavailability is 73%. This compound also gave an area under the curve AUC(0-inf) in data set [3] of 1610 ng·h/mL. In addition, the remaining at 1 h in data set [8] is 53.3%; in [9], 84%. Besides, the clearance in [4] was found to be 10.4 mL/min/kg. Besides, in data set [5], the Vd was 1.52 L/kg. For the same compound, in data set [6], the half-life was 2.73 h.

Turning to `CNC(=O)c1c(-c2ccc(F)cc2)oc2cc3c(cc12)C(C)N(C)C(=O)CN3S(C)(=O)=O` (racemic), the solubility result in data set [1] is given as “Insoluble”.

Take `CNC(=O)c1c(-c2ccc(F)cc2)oc2cc3c(cc12)C(C)N(C)CCN3S(C)(=O)=O` (racemic): the solubility entry in data set [1] is “Soluble”.

`CNC(=O)c1c(-c2ccc(F)cc2)oc2cc3c(cc12)C(C)CCCN3S(C)(=O)=O` (racemic): the remaining at 1 h in data set [8] and in data set [9] was 0.8% each time.

Turning to `CNC(=O)c1c(-c2ccc(F)cc2)oc2cc3c(cc12)[C@H](C)OCCN3S(C)(=O)=O`, the remaining at 1 h was 32.6% in data set [8] and 5% in [9].
